Six compounds from ChEMBL document CHEMBL1146382, “Design and synthesis of BACE1 inhibitors containing a novel norstatine derivative (2R,3R)-3-amino-2-hydroxy-4-(phenylthio)butyric acid” (Bioorg Med Chem Lett, 2007) can be followed below.

In experiment [1] the target is Beta-secretase 1 (Homo sapiens) (UniProt P56817). Briefly: Inhibition of human recombinant BACE1 at 0.2 uM. A digest of the protocol: (§1)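 Recombinant human BACE1 enzymatic assay. Inhibition is expressed as the percent decrease in substrate cleaved by the enzyme.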
Experiment [2] has the same target. Kind of experiment: Inhibition of human recombinant BACE1 at 2 uM. A digest of the protocol:
as §1

Each structure is given as a SMILES string. Numbered stars: 1 amine (or outer) side, 2 acyl side, 3 side chain; on linkers, the order of the positions; unused ones are H or OH. Square brackets hold non-standard residues; d marks the D form. Peptide text beside a SMILES is read from it. β3hPhe(2R-OH) = O=C([C@H](O)[C@H](Cc1ccccc1)N[*:1])[*:2]; X1 = O=C([C@H](O)[C@H](CSc1ccccc1)N[*:1])[*:2]

Chain of Beta-secretase 1 (Homo sapiens) (P56817 whole entry): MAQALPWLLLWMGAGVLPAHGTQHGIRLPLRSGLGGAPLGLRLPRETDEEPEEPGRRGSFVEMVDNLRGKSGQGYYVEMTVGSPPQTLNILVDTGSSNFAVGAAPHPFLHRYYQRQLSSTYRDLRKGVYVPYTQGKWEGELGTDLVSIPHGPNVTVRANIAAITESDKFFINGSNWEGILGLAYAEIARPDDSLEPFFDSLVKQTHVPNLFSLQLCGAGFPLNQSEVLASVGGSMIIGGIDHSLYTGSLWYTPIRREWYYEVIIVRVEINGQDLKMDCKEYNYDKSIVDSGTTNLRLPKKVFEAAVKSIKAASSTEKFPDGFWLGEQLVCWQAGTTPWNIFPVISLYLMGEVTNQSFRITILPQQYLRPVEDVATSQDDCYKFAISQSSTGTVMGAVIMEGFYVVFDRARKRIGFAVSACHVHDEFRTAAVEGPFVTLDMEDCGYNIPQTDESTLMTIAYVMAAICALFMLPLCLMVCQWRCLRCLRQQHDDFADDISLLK

For the compound `CC(C)C[C@H](NC(=O)[C@@H](NC(=O)[C@@H](N)CNC(=O)c1cc(N)cc(C(=O)O)c1)C(C)C)C(=O)N[C@@H](Cc1ccccc1)[C@@H](O)C(=O)Nc1cccc(C(=O)O)c1`, the inhibition in experiment [1] is 80%; in experiment [2], 98%.

`CC(C)C[C@H](NC(=O)[C@@H](NC(=O)[C@@H](N)CNC(=O)c1cc(N)cc(C(=O)O)c1)C(C)C)C(=O)N[C@@H](CSc1ccccc1)[C@@H](O)C(=O)Nc1cccc(C(=O)O)c1`: the inhibition in experiment [1] was 86%; in experiment [2], 99%.

Take `CC(C)C[C@H](NC(=O)[C@@H](NC(=O)[C@@H](N)CCC(=O)O)C(C)C)C(=O)N[C@@H](Cc1ccccc1)[C@@H](O)C(=O)N[C@@H](CC(=O)O)C(=O)N[C@@H](C)C(=O)N[C@@H](CCC(=O)O)C(=O)N[C@@H](Cc1ccccc1)C(=O)O` (H-EVL[β3hPhe(2R-OH)]DAEF-OH): the inhibition in experiment [1] came out at 32%.

Regarding `CC(C)C[C@H](NC(=O)[C@@H](NC(=O)[C@@H](N)CCC(=O)O)C(C)C)C(=O)N[C@@H](CSc1ccccc1)[C@@H](O)C(=O)N[C@@H](CC(=O)O)C(=O)O` (H-EVL[X1]D-OH), in experiment [2], the inhibition is 69%.

In the case of `CC(C)C[C@H](NC(=O)[C@@H](NC(=O)[C@@H](N)CCC(=O)O)C(C)C)C(=O)N[C@@H](CSc1ccccc1)[C@@H](O)C(=O)N[C@@H](CC(=O)O)C(=O)N[C@@H](C)C(=O)N[C@@H](CCC(=O)O)C(=O)N[C@@H](Cc1ccccc1)C(=O)O` (H-EVL[X1]DAEF-OH), the figures for the inhibition in experiment [1] and in experiment [2] were 34% and 82%, respectively.

Take `CC(C)C[C@H](NC(=O)[C@@H](NC(=O)[C@@H](N)CCC(=O)O)C(C)C)C(=O)N[C@@H](CSc1ccccc1)[C@@H](O)C(=O)Nc1cccc(C(=O)O)c1`: the figures for the inhibition in experiment [1] and in experiment [2] were 57% and 96%, respectively.

Broadly, the inhibition is the percentage by which the read-out fell short of the control.
